Test results reported in ChEMBL document CHEMBL3351372, “Structure-Based Drug Design of Novel Potent and Selective Tetrahydropyrazolo[1,5-a]pyrazines as ATR Inhibitors” (ACS Med Chem Lett, 2015).
≈ marks a conversion by molar mass, not a printed value. One block for each compound: values may come before it.

How the values were obtained:
[1] = molecular target: Cytochrome P450 3A4 (Homo sapiens, UniProt P08684); experiment: Time dependent inhibition of CYP3A4 in human liver microsomes using midazolam as substrate assessed as ratio of Kinact to Ki preincubated for 0 to 30 mins followed by NADPH addition in phosphate buffer at 50 uM; format: ADME
Method in brief: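 Compound was preincubated with human liver microsomes (0.5 mg/mL) in 100 mM phosphate buffer with 1 mM NADPH for 0, 5, 15 and 30 min, testing 50 μM plus serial dilutions. The mix was diluted 20-fold and incubated with 20 μM midazolam to measure residual CYP3A4 activity. Activity versus preincubation time gave the kinetic TDI parameters.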

[2] = molecular target: Serine/threonine-protein kinase ATR (Homo sapiens, UniProt Q13535); experiment: Inhibition of ATR (unknown origin) using Avi-tagged protein substrate by alphascreen assay
[3] = molecular target: Phosphatidylinositol 4,5-bisphosphate 3-kinase catalytic subunit alpha isoform (Homo sapiens, UniProt P42336); experiment: Inhibition of PI3Kalpha (unknown origin)
[4] = Inhibition of CHK1 in HeLa S3 cells assessed as inhibition of phosphorylation at ser345 by AlphaScreen SureFire CHK1 (p-Ser345) assay
[5] = system: Liver microsome; experiment: Metabolic stability in human liver microsomes assessed as level of GSH adduct after 60 mins at 10 uM by GSH trapping assay; conditions: 1 h
[6] = Solubility of the compound in PBS buffer at pH 7 by miniaturized shake flask equilibrium solubility assay
[7] = molecular target: Serine-protein kinase ATM (Homo sapiens, UniProt Q13315); experiment: Inhibition of ATM (unknown origin) using p53-Q10-K17 peptide substrate by alphascreen assay
[8] = molecular target: DNA-dependent protein kinase catalytic subunit (Homo sapiens, UniProt P78527)
[9] = molecular target: Serine/threonine-protein kinase mTOR (Homo sapiens, UniProt P42345); experiment: Inhibition of mTOR (unknown origin) by alphascreen SureFire p70 S6K (p-Thr389) assay
Method in brief: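 They were treated with compound for 1 h under the same conditions. The read-out was p70 S6K phospho-Thr389.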

[10] = Oral bioavailability in rat at 2.5 mg/kg; format: ADME, organism-based; conditions: in vivo
[11] = molecular target: Voltage-gated inwardly rectifying potassium channel KCNH2 (Homo sapiens, UniProt Q12809); experiment: Inhibition of human ERG by automated whole cell electrophysiology
[12] = Octanol-water distribution coefficient, log D of the compound with pH 7.4 PBS buffer
[13] = Apparent permeability across apical to basolateral side in human Caco2 cells at pH 7.4; conditions: Caco-2, pH 7.4
[14] = Apparent permeability across basolateral to apical side in human Caco2 cells at pH 7.4; conditions: Caco-2, pH 7.4
[15] = Clearance in rat at 2.5 mg/kg; format: ADME, organism-based; set-up: dose 2.5 mg/kg; conditions: in vivo
[16] = Volume of distribution at steady state in rat at 2.5 mg/kg; format: ADME, organism-based; set-up: dose 2.5 mg/kg; conditions: in vivo, read-out: Vdss
[17] = Half life in rat at 2.5 mg/kg; format: ADME, organism-based; set-up: dose 2.5 mg/kg; conditions: in vivo

Serine-protein kinase ATM, sequence (Q13315 whole entry): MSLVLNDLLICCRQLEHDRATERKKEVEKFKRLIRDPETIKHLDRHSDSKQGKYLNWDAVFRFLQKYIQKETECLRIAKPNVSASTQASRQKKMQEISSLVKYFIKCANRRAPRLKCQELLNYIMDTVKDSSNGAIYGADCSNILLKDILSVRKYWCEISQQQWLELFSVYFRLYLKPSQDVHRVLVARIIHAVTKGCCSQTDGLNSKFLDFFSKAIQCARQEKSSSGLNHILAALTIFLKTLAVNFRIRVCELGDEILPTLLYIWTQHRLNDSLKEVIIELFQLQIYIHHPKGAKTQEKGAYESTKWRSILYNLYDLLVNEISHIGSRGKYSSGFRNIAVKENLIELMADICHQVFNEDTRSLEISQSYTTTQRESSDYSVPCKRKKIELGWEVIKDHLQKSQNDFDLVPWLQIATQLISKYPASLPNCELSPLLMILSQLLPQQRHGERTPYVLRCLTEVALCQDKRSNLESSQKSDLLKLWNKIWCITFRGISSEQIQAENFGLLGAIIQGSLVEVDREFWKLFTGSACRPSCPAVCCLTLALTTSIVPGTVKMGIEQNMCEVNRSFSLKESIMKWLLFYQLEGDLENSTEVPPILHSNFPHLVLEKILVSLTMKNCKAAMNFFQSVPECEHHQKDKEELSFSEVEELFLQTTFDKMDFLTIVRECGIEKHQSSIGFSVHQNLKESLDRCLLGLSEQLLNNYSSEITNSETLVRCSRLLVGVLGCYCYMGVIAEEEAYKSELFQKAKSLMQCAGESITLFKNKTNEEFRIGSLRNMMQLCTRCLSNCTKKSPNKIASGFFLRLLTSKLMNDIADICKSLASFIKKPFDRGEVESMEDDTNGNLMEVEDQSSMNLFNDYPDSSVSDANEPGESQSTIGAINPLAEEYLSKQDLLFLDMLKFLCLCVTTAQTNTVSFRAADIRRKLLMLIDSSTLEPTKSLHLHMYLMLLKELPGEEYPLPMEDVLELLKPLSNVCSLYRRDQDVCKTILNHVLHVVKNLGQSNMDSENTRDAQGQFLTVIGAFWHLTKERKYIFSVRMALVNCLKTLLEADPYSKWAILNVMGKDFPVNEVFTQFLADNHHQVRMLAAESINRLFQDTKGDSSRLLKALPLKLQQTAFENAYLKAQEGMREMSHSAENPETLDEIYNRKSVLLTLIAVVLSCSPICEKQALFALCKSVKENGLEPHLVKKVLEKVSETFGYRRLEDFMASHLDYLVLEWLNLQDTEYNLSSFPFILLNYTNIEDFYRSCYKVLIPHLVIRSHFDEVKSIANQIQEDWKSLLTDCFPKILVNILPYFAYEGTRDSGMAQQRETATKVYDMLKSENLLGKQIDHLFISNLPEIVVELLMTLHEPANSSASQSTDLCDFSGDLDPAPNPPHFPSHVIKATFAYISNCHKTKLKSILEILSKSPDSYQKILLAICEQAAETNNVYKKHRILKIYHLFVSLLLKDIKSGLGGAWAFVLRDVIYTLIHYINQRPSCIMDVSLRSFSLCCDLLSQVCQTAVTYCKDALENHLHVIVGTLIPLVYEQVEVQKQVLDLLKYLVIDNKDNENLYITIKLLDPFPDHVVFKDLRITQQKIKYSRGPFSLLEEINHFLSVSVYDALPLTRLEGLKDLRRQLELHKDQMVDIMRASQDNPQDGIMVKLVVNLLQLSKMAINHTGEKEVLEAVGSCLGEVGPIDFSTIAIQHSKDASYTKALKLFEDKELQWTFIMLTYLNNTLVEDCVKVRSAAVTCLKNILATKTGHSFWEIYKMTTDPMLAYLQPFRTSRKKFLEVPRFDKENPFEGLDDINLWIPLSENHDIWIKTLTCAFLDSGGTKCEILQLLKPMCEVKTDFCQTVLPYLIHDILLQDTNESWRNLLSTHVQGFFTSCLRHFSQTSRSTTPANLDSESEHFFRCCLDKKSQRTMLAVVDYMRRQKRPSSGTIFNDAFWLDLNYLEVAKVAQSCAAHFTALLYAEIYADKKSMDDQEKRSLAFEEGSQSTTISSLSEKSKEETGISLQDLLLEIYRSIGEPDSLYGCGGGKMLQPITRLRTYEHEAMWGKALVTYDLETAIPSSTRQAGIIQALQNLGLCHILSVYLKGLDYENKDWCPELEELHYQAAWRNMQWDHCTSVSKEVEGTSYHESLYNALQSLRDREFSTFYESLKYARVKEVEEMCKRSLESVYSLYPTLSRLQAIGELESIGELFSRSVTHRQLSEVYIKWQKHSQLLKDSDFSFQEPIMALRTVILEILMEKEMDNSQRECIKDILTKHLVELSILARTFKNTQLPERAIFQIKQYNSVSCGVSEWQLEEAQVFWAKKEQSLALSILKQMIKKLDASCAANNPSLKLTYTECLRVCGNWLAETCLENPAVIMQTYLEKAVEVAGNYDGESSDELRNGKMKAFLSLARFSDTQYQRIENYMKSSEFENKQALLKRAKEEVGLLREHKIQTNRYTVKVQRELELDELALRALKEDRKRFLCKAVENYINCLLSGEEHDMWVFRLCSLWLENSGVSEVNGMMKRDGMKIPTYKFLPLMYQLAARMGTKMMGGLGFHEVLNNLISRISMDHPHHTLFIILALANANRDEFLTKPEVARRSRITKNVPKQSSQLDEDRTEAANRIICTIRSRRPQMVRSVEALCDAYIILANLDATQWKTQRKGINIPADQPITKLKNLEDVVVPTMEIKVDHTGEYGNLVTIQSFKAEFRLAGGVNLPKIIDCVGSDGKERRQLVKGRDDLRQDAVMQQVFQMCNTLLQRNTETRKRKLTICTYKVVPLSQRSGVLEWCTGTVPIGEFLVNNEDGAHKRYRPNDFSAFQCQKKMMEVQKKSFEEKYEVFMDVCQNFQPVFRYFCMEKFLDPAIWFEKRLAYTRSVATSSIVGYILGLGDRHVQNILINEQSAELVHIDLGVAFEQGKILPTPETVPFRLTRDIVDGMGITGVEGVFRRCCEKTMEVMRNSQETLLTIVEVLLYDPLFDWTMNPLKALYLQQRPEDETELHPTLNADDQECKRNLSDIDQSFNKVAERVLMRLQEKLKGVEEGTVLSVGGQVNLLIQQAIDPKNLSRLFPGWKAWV
Phosphatidylinositol 4,5-bisphosphate 3-kinase catalytic subunit alpha isoform, sequence (P42336 whole entry, canonical isoform): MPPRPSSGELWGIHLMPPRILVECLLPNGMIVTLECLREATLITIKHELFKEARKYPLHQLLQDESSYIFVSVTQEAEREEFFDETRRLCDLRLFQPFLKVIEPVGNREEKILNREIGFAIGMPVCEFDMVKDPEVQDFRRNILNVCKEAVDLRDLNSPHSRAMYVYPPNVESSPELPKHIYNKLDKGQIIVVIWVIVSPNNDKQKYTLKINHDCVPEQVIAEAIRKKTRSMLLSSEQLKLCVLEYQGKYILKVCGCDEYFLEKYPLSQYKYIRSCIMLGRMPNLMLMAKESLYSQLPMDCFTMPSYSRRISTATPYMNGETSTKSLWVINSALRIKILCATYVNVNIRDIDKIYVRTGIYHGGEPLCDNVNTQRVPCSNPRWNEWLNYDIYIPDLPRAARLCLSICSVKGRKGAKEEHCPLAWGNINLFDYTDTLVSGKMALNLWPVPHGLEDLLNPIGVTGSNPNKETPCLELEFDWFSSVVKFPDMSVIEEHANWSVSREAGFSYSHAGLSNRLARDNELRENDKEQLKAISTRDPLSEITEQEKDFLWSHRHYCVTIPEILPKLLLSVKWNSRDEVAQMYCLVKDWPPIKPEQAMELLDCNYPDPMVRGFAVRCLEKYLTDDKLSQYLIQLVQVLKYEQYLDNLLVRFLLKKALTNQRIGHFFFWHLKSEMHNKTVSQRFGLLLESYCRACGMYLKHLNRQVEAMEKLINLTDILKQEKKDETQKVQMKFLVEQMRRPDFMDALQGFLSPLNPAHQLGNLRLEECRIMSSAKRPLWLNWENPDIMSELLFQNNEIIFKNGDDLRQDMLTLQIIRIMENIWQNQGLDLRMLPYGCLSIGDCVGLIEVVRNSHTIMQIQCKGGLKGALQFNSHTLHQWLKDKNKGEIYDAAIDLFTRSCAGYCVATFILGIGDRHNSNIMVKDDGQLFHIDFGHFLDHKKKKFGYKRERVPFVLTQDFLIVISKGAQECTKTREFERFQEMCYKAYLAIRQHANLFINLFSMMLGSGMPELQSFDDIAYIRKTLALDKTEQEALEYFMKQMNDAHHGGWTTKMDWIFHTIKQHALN
Cytochrome P450 3A4, sequence (P08684 whole entry): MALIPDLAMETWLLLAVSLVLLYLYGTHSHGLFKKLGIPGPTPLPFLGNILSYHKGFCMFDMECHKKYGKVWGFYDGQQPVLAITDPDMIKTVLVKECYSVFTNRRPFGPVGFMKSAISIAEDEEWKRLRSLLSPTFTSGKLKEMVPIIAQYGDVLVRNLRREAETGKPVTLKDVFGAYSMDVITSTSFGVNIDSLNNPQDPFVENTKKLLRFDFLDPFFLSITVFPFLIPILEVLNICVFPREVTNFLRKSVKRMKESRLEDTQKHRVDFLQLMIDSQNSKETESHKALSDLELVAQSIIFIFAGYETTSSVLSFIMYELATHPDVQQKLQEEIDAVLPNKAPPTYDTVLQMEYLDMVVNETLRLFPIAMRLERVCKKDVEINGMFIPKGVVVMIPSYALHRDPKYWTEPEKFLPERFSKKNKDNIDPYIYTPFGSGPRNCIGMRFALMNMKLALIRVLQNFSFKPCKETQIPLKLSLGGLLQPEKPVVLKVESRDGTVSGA

Structure (SMILES): C[C@@H]1[C@@H](C)n2ncc(C3CCN(S(C)(=O)=O)CC3)c2CN1c1ccnc2[nH]ccc12
Ratio [1]: 0.004 µL/min/pmol
IC50 [2]: 2.1 µM

Structure (SMILES): CN(C)S(=O)(=O)c1ccc(-c2cnc3ccc(-c4ccnc5[nH]ccc45)nn23)cc1
IC50 [2]: 0.0005 µM
IC50 [3]: 0.04 µM
IC50 [4]: 0.044 µM

Structure (SMILES): [2H]C1([2H])c2c(C3CCN(S(C)(=O)=O)CC3)cnn2C[C@@H](C)N1c1cc(Cl)nc2[nH]ccc12
Stability [5]: Unstable

Structure (SMILES): COc1ccc(-c2ccc3ncc(-c4ccc(C(N)=O)cc4)n3n2)cc1OC
IC50 [2]: 0.026 µM
IC50 [3]: 0.009 µM

Structure (SMILES): CN(C)S(=O)(=O)c1ccc(-c2cnn3c2CN(c2ccnc4[nH]ccc24)CC3)cc1
IC50 [2]: 0.001 µM
solubility thermodynamic [6]: 3 µM (≈ 1.27 µg/mL)
IC50 [3]: 1.1 µM

Structure (SMILES): C[C@@H]1Cc2ncn(C3CCN(S(C)(=O)=O)CC3)c2CN1c1ccnc2[nH]ccc12
Ratio [1]: 0.001 µL/min/pmol
IC50 [2]: 0.041 µM

Structure (SMILES): C[C@@H]1Cn2ncc(-c3ccc(S(C)(=O)=O)cc3)c2CN1c1ccnc2[nH]ccc12
IC50 [2]: 0.0003 µM
IC50 [7]: 0.13 µM
IC50 [8]: 0.14 µM
IC50 [9]: 1.1 µM

Structure (SMILES): C[C@@H]1Cn2ncc(-c3ccc(S(=O)(=O)N(C)C)cc3)c2CN1c1ccnc2[nH]ccc12
IC50 [2]: 0.0005 µM
solubility thermodynamic [6]: 188 µM (≈ 82.1 µg/mL)
IC50 [3]: > 10 µM
IC50 [4]: 0.123 µM

Structure (SMILES): [2H]C1([2H])c2c(C3CCN(S(C)(=O)=O)CC3)cnn2C[C@@]([2H])(C)N1c1cc(Cl)nc2[nH]ccc12
Stability [5]: Unstable

Structure (SMILES): C[C@@H]1Cn2ncc(C3CCN(S(C)(=O)=O)CC3)c2C(=O)N1c1ccnc2[nH]ccc12
TDI [1]: Not Active
IC50 [2]: 0.064 µM

Structure (SMILES): [2H][C@@]1(C)Cn2ncc(C3CCN(S(C)(=O)=O)CC3)c2CN1c1cc(Cl)nc2[nH]ccc12
Stability [5]: Stable

The next lines start with results.

inhibition (INH) [1]: Active
IC50 [2]: 0.44 µM
Structure (SMILES): C[C@@H]1Cn2ncc(C3CCN(S(C)(=O)=O)CC3)c2CN1c1ccnc(N)c1

bioavailability [10]: 64%
IC50 [2]: 0.0004 µM
IC50 [7]: 4.3 µM
IC50 [8]: 1.6 µM
IC50 [9]: 4.4 µM
solubility thermodynamic [6]: 37 µM (≈ 16.6 µg/mL)
logD [12]: 3.4
Papp A→B [13]: 18 ×10⁻⁶ cm/s
Papp B→A [14]: 30 ×10⁻⁶ cm/s
clearance [15]: 57 mL/min/kg
Vd [16]: 3.3 L/kg
half-life [17]: 51.6 min
Structure (SMILES): C[C@@H]1Cn2ncc(C3CCN(S(C)(=O)=O)CC3)c2CN1c1cc(Cl)nc2[nH]ccc12
IC50 [11]: 12.5 µM

inhibition (INH) [1]: Active
IC50 [2]: 0.002 µM
Structure (SMILES): C[C@@H]1Cn2ncc(C3CCN(S(C)(=O)=O)CC3)c2CN1c1ccnc2[nH]cnc12

IC50 [2]: 0.001 µM
IC50 [7]: 14 µM
IC50 [8]: 6.5 µM
IC50 [9]: > 2.3 µM
solubility thermodynamic [6]: 965 µM (≈ 400 µg/mL)
logD [12]: 2.4
Papp A→B [13]: 10 ×10⁻⁶ cm/s
Papp B→A [14]: 44 ×10⁻⁶ cm/s
Structure (SMILES): C[C@@H]1Cn2ncc(C3CCN(S(C)(=O)=O)CC3)c2CN1c1ccnc2[nH]ccc12

Ratio [1]: 0.023 µL/min/pmol
IC50 [2]: 6.2 µM
Structure (SMILES): CC1(C)Cn2ncc(C3CCN(S(C)(=O)=O)CC3)c2CN1c1cc(Cl)nc2[nH]ccc12

inhibition (INH) [1]: Not Active
IC50 [2]: 0.029 µM
Structure (SMILES): C[C@@H]1Cn2ncc(C3CCN(S(C)(=O)=O)CC3)c2CN1c1ccnc2[nH]ncc12
